In data set [1] the test system is Escherichia coli. Kind of data set: Antibacterial activity against Escherichia coli BL21 (DE3) assessed as inhibition of bacterial growth incubated for 16 hrs by CLSI broth microdilution method. Type of data set: functional. (Dilution methods test growth across graded concentrations, often in twofold steps.)
The nature of data set [2]: Inhibition of bacterial ImiS expressed in Escherichia coli BL21 (DE3) using imipenem as substrate preincubated for 3 hrs with enzyme followed by substrate addition by spectrometry analysis. Details: species or system Bacteria. The method in brief: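 Purified ImiS preincubated 3 h with inhibitor (six concentrations, 0.01–20 μM; DMSO below 0.5%) in 30 mM Tris pH 7.0, 25 °C; imipenem 40 μM. Hydrolysis read at 300 nm, rates in triplicate. IC50 from linear fit of mean percent inhibition against inhibitor concentration.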

Data set [3] relates to Bacteria. Kind of data set: Inhibition of bacterial ImiS expressed in Escherichia coli BL21 (DE3) at 20 uM using imipenem as substrate by spectrometry analysis relative to control. Summed up:
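Purified ImiS with imipenem (40 μM) in 30 mM Tris pH 7.0; inhibitor at 20 μM, DMSO below 0.5%. Hydrolysis followed at 300 nm by UV-vis; initial rates in triplicate, averaged. Percent inhibition = activity without inhibitor (100%) minus residual activity.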

For data set [4], the system named is Bacteria. Kind of data set: Inhibition of bacterial L1 expressed in Escherichia coli BL21 (DE3) at 20 uM using cefazolin as substrate by spectrometry analysis relative to control. Summed up: (§1)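 Purified L1 or NDM-1; cefazolin (40 μM) substrate, hydrolysis monitored at 262 nm by UV-vis. Inhibitor at 20 μM. Initial rates with and without inhibitor measured in triplicate and averaged; percent inhibition = uninhibited activity (100%) minus residual activity.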

Data set [5] relates to Bacteria. Kind of data set: Inhibition of bacterial NDM-1 expressed in Escherichia coli BL21 (DE3) at 20 uM using cefazolin as substrate by spectrometry analysis relative to control. Summed up: as §1
Data set [6] relates to Bacteria. Kind of data set: Inhibition of beta-lactamase ImiS (unknown origin) in expressed Escherichia coli BL21 (DE3) assessed as potentiation of imipenem induced antibacterial activity by measuring imipenem MIC at 64 ug/ml incubated for 16 hrs by CLSI broth microdilution method (reference value: 16 ug/ml). The settings on record: dose 64.0 µg/ml. Summed up: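 E. coli BL21 (DE3) carrying pET26b-ImiS grown in MH broth to OD600 0.5, diluted to 1 × 10^5 CFU mL–1. CLSI broth dilution; imipenem serially diluted, inhibitor at 64 μg mL–1 stock.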

A short description of data set [7]: Cytotoxicity against mouse L929 cells assessed as cell viability up to 200 uM measured after 48 hrs by MTT assay. Type of data set: cell-based. The settings on record: read-out: Activity.
For data set [8], the system named is Bacteria. Put plainly: Inhibition of beta-lactamase ImiS (unknown origin) expressed in Escherichia coli BL21 (DE3) assessed as potentiation of meropenem induced antibacterial activity by measuring meropenem MIC at 64 ug/ml incubated for 16 hrs by CLSI broth microdilution method (reference value: 64 ug/ml). The settings on record: dose 64.0 µg/ml.
Data set [9] is described as follows: Mixed type inhibition of bacterial ImiS using varying levels of imipenem as substrate assessed as hydrolysis by Line weaver Burk plot analysis. Also noted: species or system Bacteria. Summed up:
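Initial imipenem hydrolysis rates by ImiS at 20, 40, 60, 80 and 100 μM substrate, inhibitor at 0, 1, 5 and 10 μM; 300 nm read-out, triplicate. Mode assigned from Lineweaver–Burk plots; Ki from fits of initial velocity against substrate concentration at each inhibitor level.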

The test system of data set [10] is Bacteria. Kind of data set: Inhibition of bacterial ImiS expressed in Escherichia coli BL21 (DE3) at 10 uM using imipenem as substrate by spectrometry analysis relative to control. Summed up:
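Time and concentration dependence: ImiS incubated with inhibitor at 0.5, 1 or 5 μM over varying times, or over 0.01–10 μM for the inhibition curve; residual activity against imipenem measured spectrophotometrically at 300 nm in 30 mM Tris pH 7.0.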

Data set [11] relates to Bacteria. Put plainly: Inhibition of bacterial ImiS expressed in Escherichia coli BL21 (DE3) by measuring hydrolysis of imipenem using imipenem as substrate preincubated for 3 hrs with enzyme followed by substrate addition by isothermal titration calorimetric method. Particulars: dose microM 0.1-10, time 3.0 hrs. The method in brief:
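ITC, single-injection mode, 25 °C, 30 mM Tris with 0.5% DMSO. ImiS (100 nM) preincubated 3 h with inhibitor (0–10 μM), then one 38 μL injection of imipenem (0.5 mM); stirring 750 rpm. Heat flow (dq/dt) recorded every 1 s until return to baseline.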
In general terms: ITC needs no label: the signal is the heat of the interaction.

For data set [12], the system named is Mus musculus. Kind of data set: In vivo antibacterial activity against Escherichia coli BL21 (DE3) expressing ImiS infected in Kunming mouse assessed as reduction in bacterial load spleen at 10 mg/kg, ip administered after 2 hrs post infection and measured after 24 hrs. Type of data set: functional, organism-based. Summed up:
(§2)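 Kunming mice (male and female, 20 ± 2 g), six per group, infected ip with 200 μL E. coli BL21 (DE3)-ImiS suspension (OD600 = 1.0). At 2 h, single ip dose: PBS, meropenem 10 mg kg–1, inhibitor 10 mg kg–1, or meropenem plus inhibitor (each 10 mg kg–1). Euthanized 24 h post-infection; 0.1 g spleen and liver homogenized in 1 mL PBS, serially diluted, plated on LB agar for cfu.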

For data set [13], the system named is Mus musculus. Kind of data set: In vivo inhibition of beta-lactamase ImiS (unknown origin) expressed in Escherichia coli BL21 (DE3) infected in Kunming mouse assessed as potentiation of meropenem-induced reduction in bacterial load in spleen at 10 mg/kg, ip administered after 2 hrs post infection and measured after 24 hrs. Type of data set: functional, organism-based. The method in brief: as §2

The test system of data set [14] is Mus musculus. Put plainly: In vivo inhibition of beta-lactamase ImiS (unknown origin) expressed in Escherichia coli BL21 (DE3) infected in Kunming mouse assessed as potentiation of meropenem-induced reduction in bacterial load in liver at 10 mg/kg, ip administered after 2 hrs post infection and measured after 24 hrs. Type of data set: functional, organism-based. Summed up:
as §2

Data set [15] concerns Escherichia coli. Put plainly: In vivo antibacterial activity against Escherichia coli BL21(DE3) expressing ImiS infected in Kunming mouse assessed as reduction in bacterial load liver at 10 mg/kg, ip administered after 2 hrs post infection and measured after 24 hrs. Type of data set: functional, organism-based. Summed up: as §2

Values after ≈ are worked out from the molar mass of the structure shown. Active and inactive are the calls of the source. The rule behind the calls is not given here. Bounds are passed on as bounds.

Results on eight compounds are retold here after ChEMBL document CHEMBL4673174, “meta-Substituted benzenesulfonamide: a potent scaffold for the development of metallo-beta-lactamase ImiS inhibitors” (RSC Med Chem, 2020).

In general, IC50 refers to the concentration at which inhibition is half-maximal. The low end stands for greater potency in that assay, the high end for weaker potency in that assay. What is called inhibition is the share of the control response that was lost under treatment. By Ki is commonly meant a dissociation constant, usually derived from enzyme kinetics or from competition with a known ligand.

For `C[C@@H](O)[C@H]1C(=O)N2C(C(=O)O)=C(SCCNC=N)C[C@H]12` [IMIPENEM ANHYDROUS], the MIC in the data set with Escherichia coli [1] worked out at 0.25 µg/mL (≈ 0.835 µM).

For `CC(C)(C)c1ccc(C(=O)Nc2ccccc2S(N)(=O)=O)cc1`, half-maximal inhibition in [2] (IC50) required 4.6 µM. Besides, the inhibition in the data set with Bacteria [3] is greater than 70%; in the data set on Bacteria [4], less than 20%; in the data set on Bacteria [5], less than 20%. The figures for the MIC with Bacteria [6] and in the data set with Bacteria [8] were 8 µg/mL and 32 µg/mL, respectively. Further, in data set [7], the viability at 48 h was greater than 80%.

`NS(=O)(=O)c1cccc(NC(=O)c2ccc(Cl)cc2)c1` registered an IC50 in data set [2] of 0.44 µM. Besides, the inhibition was greater than 70% with Bacteria [3], less than 20% with Bacteria [4] and less than 20% in the data set on Bacteria [5]. The values for the MIC in the data set on Bacteria [6] and in the data set with Bacteria [8] were 4 µg/mL and 16 µg/mL, respectively. Besides, in data set [7], the viability at 48 h is greater than 80%.

For `COC(=O)c1ccc(C(=O)Nc2ccc(S(N)(=O)=O)cc2)cc1`, in [2], the IC50 amounted to 7.3 µM. Also, the inhibition was greater than 70% with Bacteria [3], less than 20% in the data set on Bacteria [4] and less than 20% with Bacteria [5]. Besides, the Ki in [9] turned out to be 8 µM. Further, the MIC is 8 µg/mL in the data set with Bacteria [6] and 32 µg/mL in the data set on Bacteria [8].

`NS(=O)(=O)c1ccc(NC(=O)c2ccc(Cl)cc2)cc1` came in with an IC50 in data set [2] of 5.1 µM. Moreover, the inhibition with Bacteria [3] is greater than 70%; in the data set on Bacteria [4], less than 20%; in the data set with Bacteria [5], less than 20%. Moreover, the MIC was found to be 8 µg/mL in the data set with Bacteria [6] and 32 µg/mL with Bacteria [8]. The viability at 48 h in data set [7] was greater than 80%.

Turning to `COC(=O)c1ccc(C(=O)Nc2cccc(S(N)(=O)=O)c2)cc1`, 0.11 µM corresponded to half-maximal inhibition in [2] (IC50). The inhibition in the data set with Bacteria [3] was 95%; with Bacteria [4], less than 20%; in the data set on Bacteria [5], less than 20%; with Bacteria [10] it was 92%; in the data set with Bacteria [11] it was “Dose-dependent effect”. Moreover, the Ki in data set [9] is 0.55 µM. Also, the MIC in the data set on Bacteria [6] is 4 µg/mL; in the data set on Bacteria [8] it was 16 µg/mL. The outcome in the data set on Mus musculus [12] and in the data set with Escherichia coli [15] was inactive. Also, the inhibition entry with Mus musculus [13] and with Mus musculus [14] was “Active” throughout. In addition, in data set [7], the viability at 48 h is greater than 80%.

With `NS(=O)(=O)c1cccc(NC(=O)c2cccc(Br)c2)c1`, the IC50 in data set [2] is 0.14 µM. In addition, the values for the inhibition with Bacteria [3], in the data set with Bacteria [4] and with Bacteria [5] were greater than 70%, less than 20% and less than 20%, respectively. The MIC in the data set with Bacteria [6] was 4 µg/mL; in the data set on Bacteria [8] it was 16 µg/mL.

Regarding `NS(=O)(=O)c1ccc(NC(=O)c2cccc([N+](=O)[O-])c2)cc1`, in [2], the IC50 worked out at 4.8 µM. The inhibition in the data set on Bacteria [3] was greater than 70%; in the data set on Bacteria [4], less than 20%; with Bacteria [5], less than 20%. The MIC in the data set on Bacteria [6] worked out at 8 µg/mL; with Bacteria [8] it was 32 µg/mL.
